Measurements taken from ChEMBL document CHEMBL1131331, “Structure-activity studies on anticonvulsant sugar sulfamates related to topiramate. Enhanced potency with cyclic sulfate derivatives” (J Med Chem, 1998).

These compounds were tested on Mus musculus (assay: Activity against maximal electroshock seizures in mice, 4 hr following oral administration of 75 mg/kg).
Format: functional
Summary of the method: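 Mouse maximal electroshock seizure test. An electric shock is applied through corneal electrodes, and block of the hind-limb tonic-extensor seizure is scored. Compounds are given orally, usually to 10 mice per group, and tested 4 h after dosing. The result is reported as percent of dosed animals protected at the stated dose.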

**Q.** For NS(=O)(=O)OC[C@]12CCC[C@H]1[C@@H]1OS(=O)(=O)O[C@@H]1CC2, which Block is on record?
**A.** Its Block is 0%.

**Q.** For CC1(C)O[C@H]2[C@H]3C(CO[C@@]2(COS(N)(=O)=O)O1)C3(Cl)Cl (stereo not given in full), which Block is on record?
**A.** Its Block is 0%.

**Q.** With CC1(C)O[C@H]2[C@@H]3OB(c4ccccc4)O[C@@H]3CO[C@@]2(COS(N)(=O)=O)O1 as the compound, how does the Block read?
**A.** The Block was 0%.

**Q.** How did the Block turn out when CC1(C)O[C@H]2[C@@H]3OS(=O)(=O)O[C@@H]3CO[C@@]2(COS(=O)(=O)N2CCCCC2)O1 was run?
**A.** The Block was 0%.

**Q.** With CC(OS(N)(=O)=O)[C@@]12OC[C@H]3OC(C)(C)O[C@H]3[C@@H]1OC(C)(C)O2 (stereo not given in full) as the compound, how does the Block read?
**A.** The Block was 0%.

**Q.** CN(C[C@@]12OC[C@H]3OC(C)(C)O[C@H]3[C@@H]1OC(C)(C)O2)S(N)(=O)=O was tested. Which Block did it give?
**A.** The Block was 0%.

**Q.** How did the Block turn out when COC1(OC)O[C@@H]2[C@@H](CO[C@@]3(COS(N)(=O)=O)OC(C)(C)O[C@@H]23)O1 was run?
**A.** The Block was 0%.

**Q.** For CC1(C)O[C@@H]2[C@@H](CO[C@@]3(CCS(N)(=O)=O)OC(C)(C)O[C@@H]23)O1, which Block is on record?
**A.** Its Block is 0%.

**Q.** With CC[C@@]1(C)O[C@@H]2[C@@H](CO[C@@]3(COS(N)(=O)=O)OC(C)(C)O[C@@H]23)O1 as the compound, how does the Block read?
**A.** The Block was 90%.

**Q.** For CC1(C)C[C@H]2[C@@H]3OC(C)(C)O[C@@H]3CC[C@@]2(COS(N)(=O)=O)C1, which Block is on record?
**A.** The Block was 0%.

**Q.** With CC1(C)O[C@H]2[C@@H]3OC4(CCCC4)O[C@@H]3CO[C@@]2(COS(N)(=O)=O)O1 as the compound, how does the Block read?
**A.** The Block was 0%.

**Q.** With CC1(C)O[C@H]2[C@@H]3O[C@](C)(C(C)(C)C)O[C@@H]3CO[C@@]2(COS(N)(=O)=O)O1 as the compound, how does the Block read?
**A.** The Block was 0%.

**Q.** For CC1(C)O[C@H]2[C@@H]3OC(C(F)(F)F)(C(F)(F)F)O[C@@H]3CO[C@@]2(COS(N)(=O)=O)O1, which Block is on record?
**A.** The Block was 40%.

**Q.** CC1(C)O[C@H]2[C@@H]3OS(=O)(=O)O[C@@H]3CO[C@@]2(COS(=O)(=O)N2CCN(Cc3ccccc3)CC2)O1 was tested. Which Block did it give?
**A.** The Block was 0%.

**Q.** With NS(=O)(=O)OC[C@@]12OC[C@H]3OC4(CCCCC4)O[C@H]3[C@@H]1OC1(CCCCC1)O2 as the compound, how does the Block read?
**A.** Its Block is 0%.

**Q.** How did the Block turn out when CC1(C)O[C@H]2[C@@H]3OCO[C@@H]3CO[C@@]2(COS(N)(=O)=O)O1 was run?
**A.** The Block was 0%.

**Q.** For CC1(C)O[C@@H]2[C@@H](CC[C@@]3(COS(N)(=O)=O)CCC[C@@H]23)O1, which Block is on record?
**A.** The Block was 0%.

**Q.** Which Block does the source give for CC1(C)O[C@@H]2[C@@H](CO[C@@]3(CNS(N)(=O)=O)OC(C)(C)O[C@@H]23)O1 here?
**A.** The Block was 0%.

**Q.** CC1(C)O[C@@H]2[C@@H](CO[C@@]3(CCCOS(N)(=O)=O)OC(C)(C)O[C@@H]23)O1 was tested. Which Block did it give?
**A.** Its Block is 0%.

**Q.** NS(=O)(=O)OC[C@@]12CCC=C[C@@H]1CCC2 was tested. Which Block did it give?
**A.** Its Block is 0%.

**Q.** CC1(C)O[C@H]2[C@@H]3O[C@H](C(C)(C)C)O[C@@H]3CO[C@@]2(COS(N)(=O)=O)O1 was tested. Which Block did it give?
**A.** The Block was 0%.

**Q.** CCC(OS(N)(=O)=O)[C@@]12OC[C@H]3OC(C)(C)O[C@H]3[C@@H]1OC(C)(C)O2 (stereo not given in full) was tested. Which Block did it give?
**A.** The Block was 0%.

**Q.** Which Block does the source give for COc1ccc(NS(=O)(=O)OC[C@@]23OC[C@H]4OS(=O)(=O)O[C@H]4[C@@H]2OC(C)(C)O3)cc1 here?
**A.** The Block was 0%.

**Q.** Which Block does the source give for CC1(C)O[C@H]2[C@@H]3OCCO[C@@H]3CO[C@@]2(COS(N)(=O)=O)O1 here?
**A.** Its Block is 0%.

**Q.** CC1(C)O[C@H]2[C@@H]3OC(=S)O[C@@H]3CO[C@@]2(COS(N)(=O)=O)O1 was tested. Which Block did it give?
**A.** Its Block is 12.5%.

**Q.** C[C@H]1O[C@@H]2[C@@H](CO[C@@]3(COS(N)(=O)=O)OC(C)(C)O[C@@H]23)O1 was tested. Which Block did it give?
**A.** The Block was 0%.

**Q.** How did the Block turn out when CO[C@@H]1[C@H](OC)CO[C@@]2(COS(N)(=O)=O)OC(C)(C)O[C@@H]12 was run?
**A.** The Block was 0%.

**Q.** How did the Block turn out when CCO[C@@H]1O[C@@H]2[C@@H](CO[C@@]3(COS(N)(=O)=O)OC(C)(C)O[C@@H]23)O1 was run?
**A.** Its Block is 0%.

**Q.** How did the Block turn out when NS(=O)(=O)OC[C@@]12OC[C@H]3O[C@@H](c4ccccc4)O[C@H]3[C@@H]1O[C@H](c1ccccc1)O2 was run?
**A.** Its Block is 0%.

**Q.** NS(=O)(=O)OC[C@]12CCC[C@H]1[C@@H]1C[C@@H]1CC2 was tested. Which Block did it give?
**A.** Its Block is 0%.
